Data: ChEMBL document CHEMBL1157962, “Antifungal azaphilones from the fungus Chaetomium cupreum CC3003” (J Nat Prod, 2006)
Values after ≈ are worked out from the molar mass of the structure shown. Active and inactive are the calls of the source. The rule behind the calls is not given here.

Columns and labels:
[1] = system: KB; assay: Cytotoxicity against human KB cells; assay type: functional, cell-based
[2] = system: BC1; assay: Cytotoxicity against human BC1 cells; assay type: functional, cell-based
[3] = system: NCI-H178; assay: Cytotoxicity against human […] cells; assay type: functional, cell-based
[4] = system: Candida albicans; assay: Antifungal activity against Candida albicans by XTT formazan assay; assay type: functional, organism-based
How it was run: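 Clinical isolate of Candida albicans tested by a modified soluble formazan (XTT) method. Viable cells read as XTT formazan absorbance at 450 nm. IC50 taken in μg/mL.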

SMILES	Activity [1]	Activity [2]	Activity [3]	IC50 [4] [µg/mL]
CC[C@H](C)/C=C(C)/C=C/C1=CC2=C(Cl)C(=O)[C@@]3(C)OC(=O)C(C(C)=O)=C3C2=CO1 [RUBROROTIORIN]	inactive	inactive	inactive	0.6 (≈ 1.45 µM)
CC[C@H](C)/C=C(C)/C=C/C1=CC2=CC3=C(C(C)=O)C(=O)O[C@@]3(C)[C@H](O)C2=CO1 [ROTIORINOL A]	inactive	inactive	inactive	10.5 (≈ 27.5 µM)
CC[C@H](C)/C=C(C)/C=C/C1=CC2=CC3=C(C(C)=O)C(=O)O[C@@]3(C)C(=O)C2=CO1	inactive	inactive	inactive	24.3 (≈ 63.9 µM)
CC(=O)C1=C2C=C3C=C(/C=C/C(C)=C/[C@@H](C)CCO)OC=C3[C@@H](O)[C@]2(C)OC1=O [ROTIORINOL C]	inactive	inactive	inactive	16.7 (≈ 41.9 µM)
